Measurements from ChEMBL document CHEMBL1153000, “Berbamine derivatives: a novel class of compounds for anti-leukemia activity” (Eur J Med Chem, 2009).
Activity calls are given as the source filed them. No cut-off for these calls is given here.

What was measured:
K562 [1] = experiment: Cytotoxicity against human imatinib-resistant K562 leukemia cells expressing p210Bcr/Abl and MDR1 at 48 hrs by MTT assay; assay type: functional, cell-based; settings: K562, 48 h
How it was run: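 Cells were cultured with 100 µg/ml streptomycin at 37 °C in a humidified 95% air/5% CO2 incubator. Viability was read by MTT after 48 h exposure and counts were taken by hemocytometer. IC50 is the mean of three independent determinations.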

K562 [2] = experiment: Inhibition of NF-kappaB translocation from cytoplasm to nucleus in human imatinib-resistant K562 leukemia cells expressing p210Bcr/Ab assessed as disappearance of NF-kappaB p65/relA subunit nuclear level at 0.5 ug/ml after 24 hrs by Western blot analysis; assay type: functional, cell-based
How it was run: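 Leukemia cells were exposed for 24 h (berbamine 8 µg/ml; derivatives 0.5 µg/ml). Nuclear levels of NF-κB p65/relA were analysed by immunoblot with lamin as the nuclear loading control, and total p65 was also assessed.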

K562 [3] = experiment: Inhibition of NF-kappaB translocation from cytoplasm to nucleus in human imatinib-resistant K562 leukemia cells expressing p210Bcr/Ab assessed as disappearance of NF-kappaB p65/relA subunit nuclear level at 0.5 ug/ml after 24 hrs by Western blot analysis
K562 [4] = experiment: Cell cycle arrest in human imatinib-resistant K562 leukemia cells expressing p210Bcr/Ab assessed as accumulation at S phase at 1 ug/ml after 48 hrs by flow cytometry; assay type: functional
How it was run: (§1)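 K562-R cells (MDR1-expressing) were treated with 1.0 or 2.0 µg/ml for 48 h, then harvested, PBS-washed, fixed in ice-cold 70% ethanol at 4 °C overnight, and stained with 50 µg/ml propidium iodide. Flow cytometry gave the percentage of cells in G0/G1, S and G2/M, with the sub-G1 fraction scored as apoptotic.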

K562 [5] = experiment: Induction of apoptosis in human imatinib-resistant K562 cells expressing p210Bcr/Abl at 1 ug/ml after 48 hrs by flow cytometry; assay type: functional; how it was run: as §1
K562 [6] = experiment: Cell cycle arrest in human imatinib-resistant K562 leukemia cells expressing p210Bcr/Ab assessed as accumulation at G2/M phase at 1 ug/ml after 48 hrs by flow cytometry; assay type: functional; how it was run: as §1
K562 [7] = experiment: Induction of apoptosis in human imatinib-resistant K562 leukemia cells expressing p210Bcr/Abl at 2 ug/ml after 48 hrs by flow cytometry; assay type: functional; how it was run: as §1
K562 [8] = experiment: Cell cycle arrest in human imatinib-resistant K562 leukemia cells expressing p210Bcr/Ab assessed as accumulation at S phase at 2 ug/ml after 48 hrs by flow cytometry; assay type: functional; how it was run: as §1
K562 [9] = experiment: Cell cycle arrest in human imatinib-resistant K562 leukemia cells expressing p210Bcr/Ab assessed as accumulation at G0/G1 phase at 2 ug/ml after 48 hrs by flow cytometry; assay type: functional; how it was run: as §1
K562 [10] = experiment: Cell cycle arrest in human imatinib-resistant K562 cells assessed as accumulation at G2/M phase at 2 ug/ml after 48 hrs by flow cytometry; assay type: functional; how it was run: as §1
K562 [11] = experiment: Cell cycle arrest in human imatinib-resistant K562 leukemia cells expressing p210Bcr/Ab assessed as accumulation at G0/G1 phase at 1 ug/ml after 48 hrs by flow cytometry; assay type: functional; how it was run: as §1

SMILES | IC50 (K562 [1]) [nM] | also measured
C=C(C)C(=O)Oc1ccc2cc1Oc1ccc(cc1)C[C@H]1c3cc(c(OC)cc3CCN1C)Oc1c(OC)c(OC)cc3c1[C@@H](C2)N(C)CC3 | 3810 | 
COc1cc2c3cc1Oc1c(OC)c(OC)cc4c1[C@@H](Cc1ccc(OC(=O)c5cccc(C(F)(F)F)c5)c(c1)Oc1ccc(cc1)C[C@@H]3N(C)CC2)N(C)CC4 | 890 | 
COc1cc2c3cc1Oc1c(OC)c(OC)cc4c1[C@@H](Cc1ccc(OC(C)=O)c(c1)Oc1ccc(cc1)C[C@@H]3N(C)CC2)N(C)CC4 | 6600 | 
COc1cc2c3cc1Oc1c(OC)c(OC)cc4c1[C@@H](Cc1ccc(OCc5ccc(Br)cc5)c(c1)Oc1ccc(cc1)C[C@@H]3N(C)CC2)N(C)CC4 | 710 | 
COc1cc2c3cc1Oc1c(OC)c(OC)cc4c1[C@@H](Cc1ccc(OC(=O)c5ccc(Br)cc5)c(c1)Oc1ccc(cc1)C[C@@H]3N(C)CC2)N(C)CC4 | 400 | 
COc1cc2c3cc1Oc1c(OC)c(OC)cc4c1[C@@H](Cc1ccc(OC(=O)c5cc([N+](=O)[O-])cc([N+](=O)[O-])c5)c(c1)Oc1ccc(cc1)C[C@@H]3N(C)CC2)N(C)CC4 | 3750 | 
COc1cc2c3cc1Oc1c(OC)c(OC)cc4c1[C@@H](Cc1ccc(OC(=O)c5ccccc5Br)c(c1)Oc1ccc(cc1)C[C@@H]3N(C)CC2)N(C)CC4 | 780 | 
COc1cc2c3cc1Oc1c(OC)c(OC)cc4c1[C@@H](Cc1ccc(OS(=O)(=O)c5ccccc5)c(c1)Oc1ccc(cc1)C[C@@H]3N(C)CC2)N(C)CC4 | 1990 | 
COc1cc2c3cc1Oc1c(OC)c(OC)cc4c1[C@@H](Cc1ccc(OC(=O)c5cc(OC)c(OC)c(OC)c5)c(c1)Oc1ccc(cc1)C[C@@H]3N(C)CC2)N(C)CC4 | 690 | inhibition (K562 [2]): Active; inhibition (K562 [3]): Active
COc1cc2c3cc1Oc1c(OC)c(OC)cc4c1[C@@H](Cc1ccc(OCc5ccc([N+](=O)[O-])cc5)c(c1)Oc1ccc(cc1)C[C@@H]3N(C)CC2)N(C)CC4 | 360 | 
CCOc1ccc2cc1Oc1ccc(cc1)C[C@H]1c3cc(c(OC)cc3CCN1C)Oc1c(OC)c(OC)cc3c1[C@@H](C2)N(C)CC3 | 3140 | 
COc1cc2c3cc1Oc1c(OC)c(OC)cc4c1[C@@H](Cc1ccc(OCCCBr)c(c1)Oc1ccc(cc1)C[C@@H]3N(C)CC2)N(C)CC4 | 1660 | 
COc1cc2c3cc1Oc1c(OC)c(OC)cc4c1[C@@H](Cc1ccc(OC(=O)c5ccccc5)c(c1)Oc1ccc(cc1)C[C@@H]3N(C)CC2)N(C)CC4 | 2160 | 
COc1cc2c3cc1Oc1c(OC)c(OC)cc4c1[C@@H](Cc1ccc(OC(=O)c5ccccc5C)c(c1)Oc1ccc(cc1)C[C@@H]3N(C)CC2)N(C)CC4 | 690 | Activity (K562 [4]): 29.28%; inhibition (K562 [2]): Active; Activity (K562 [5]): 31.71%; Activity (K562 [6]): 7.3%; Activity (K562 [7]): 51.91%; Activity (K562 [8]): 22.89%; Activity (K562 [9]): 20.04%; inhibition (K562 [3]): Active; Activity (K562 [10]): 6.01%; Activity (K562 [11]): 32.37%
COc1cc2c3cc1Oc1c(OC)c(OC)cc4c1[C@@H](Cc1ccc(OC(=O)Cc5cc(F)c(F)cc5F)c(c1)Oc1ccc(cc1)C[C@@H]3N(C)CC2)N(C)CC4 | 3020 | 
COc1cc2c3cc1Oc1c(OC)c(OC)cc4c1[C@@H](Cc1ccc(OS(C)(=O)=O)c(c1)Oc1ccc(cc1)C[C@@H]3N(C)CC2)N(C)CC4 | 4740 | 

SMILES | IC50 (K562 [1]) [nM] | also measured
COc1cc2c3cc1Oc1c(OC)c(OC)cc4c1[C@@H](Cc1ccc(OC(=O)c5ccc(Cl)cc5)c(c1)Oc1ccc(cc1)C[C@@H]3N(C)CC2)N(C)CC4 | 980 | inhibition (K562 [2]): Active; inhibition (K562 [3]): Active
COc1cc2c3cc1Oc1c(OC)c(OC)cc4c1[C@@H](Cc1ccc(OC(=O)c5ccccc5Cl)c(c1)Oc1ccc(cc1)C[C@@H]3N(C)CC2)N(C)CC4 | 600 | 
COc1cc2c3cc1Oc1c(OC)c(OC)cc4c1[C@@H](Cc1ccc(OCc5ccccc5)c(c1)Oc1ccc(cc1)C[C@@H]3N(C)CC2)N(C)CC4 | 800 | 
COc1cc2c3cc1Oc1c(OC)c(OC)cc4c1[C@@H](Cc1ccc(OC(=O)c5cccc(CCl)c5)c(c1)Oc1ccc(cc1)C[C@@H]3N(C)CC2)N(C)CC4 | 500 | 
COc1cc2c3cc1Oc1c(OC)c(OC)cc4c1[C@@H](Cc1ccc(OCc5cc(OC)c(OC)c(OC)c5)c(c1)Oc1ccc(cc1)C[C@@H]3N(C)CC2)N(C)CC4 | 1530 | 
COc1cc2c3cc1Oc1c(OC)c(OC)cc4c1[C@@H](Cc1ccc(OC(=O)CCl)c(c1)Oc1ccc(cc1)C[C@@H]3N(C)CC2)N(C)CC4 | 2700 | 
COc1cc2c3cc1Oc1c(OC)c(OC)cc4c1[C@@H](Cc1ccc(OC(=O)c5ccco5)c(c1)Oc1ccc(cc1)C[C@@H]3N(C)CC2)N(C)CC4 | 2780 | 
COc1cc2c3cc1Oc1c(OC)c(OC)cc4c1[C@@H](Cc1ccc(OC(=O)c5cc6ccccc6[nH]5)c(c1)Oc1ccc(cc1)C[C@@H]3N(C)CC2)N(C)CC4 | 460 | 
COc1cc2c3cc1Oc1c(OC)c(OC)cc4c1[C@@H](Cc1ccc(OCc5ccc(Cl)nc5)c(c1)Oc1ccc(cc1)C[C@@H]3N(C)CC2)N(C)CC4 | 400 | 
COc1cc2c3cc1Oc1c(OC)c(OC)cc4c1[C@@H](Cc1ccc(OC(=O)C(C)(C)C)c(c1)Oc1ccc(cc1)C[C@@H]3N(C)CC2)N(C)CC4 | 1010 | 
COc1cc2c3cc1Oc1c(OC)c(OC)cc4c1[C@@H](Cc1ccc(OC(=O)Cc5ccccc5)c(c1)Oc1ccc(cc1)C[C@@H]3N(C)CC2)N(C)CC4 | 2230 | 
COc1cc2c3cc1Oc1c(OC)c(OC)cc4c1[C@@H](Cc1ccc(O)c(c1)Oc1ccc(cc1)C[C@@H]3N(C)CC2)N(C)CC4 [BERBAMINE] | 8930 | inhibition (K562 [2]): Active; inhibition (K562 [3]): Active
COc1cc2c3cc1Oc1c(OC)c(OC)cc4c1[C@@H](Cc1ccc(OC(=O)c5cccc(F)c5)c(c1)Oc1ccc(cc1)C[C@@H]3N(C)CC2)N(C)CC4 | 1970 | 
COc1cc2c3cc1Oc1c(OC)c(OC)cc4c1[C@@H](Cc1ccc(OC(=O)c5ccc([N+](=O)[O-])cc5)c(c1)Oc1ccc(cc1)C[C@@H]3N(C)CC2)N(C)CC4 [E6 BERBAMINE] | 2130 | 
CCOCCCCOc1ccc2cc1Oc1ccc(cc1)C[C@H]1c3cc(c(OC)cc3CCN1C)Oc1c(OC)c(OC)cc3c1[C@@H](C2)N(C)CC3 | 4080 | 
COc1ccc(C(=O)Oc2ccc3cc2Oc2ccc(cc2)C[C@H]2c4cc(c(OC)cc4CCN2C)Oc2c(OC)c(OC)cc4c2[C@@H](C3)N(C)CC4)cc1 | 550 | inhibition (K562 [2]): Active; inhibition (K562 [3]): Active
